Source: ChEMBL document CHEMBL2010643 (Bioorg Med Chem Lett, 2012)
Calls of active or inactive are those of the source. The rule behind the calls is not given here.

Legend:
[1] = target: Tyrosine-protein kinase CSK (Homo sapiens) (UniProt P41240); test: Inhibition of CSK assessed as residual activity at 10 uM relative to control
[2] = target: Death-associated protein kinase 1 (Homo sapiens) (UniProt P53355); test: Inhibition of DAPK1 assessed as residual activity at 1 uM relative to control
In short: (§1)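 Standard radioactivity-based enzymatic assays were run across a 124-kinase panel (Dundee profiling), with compound at 1 µM. Kinase activity was expressed relative to control.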

[3] = target: MAP kinase-interacting serine/threonine-protein kinase 2 (Homo sapiens) (UniProt Q9HBH9); test: Inhibition of MNK2 assessed as residual activity at 1 uM relative to control
[4] = target: Serine/threonine-protein kinase 26 (Homo sapiens) (UniProt Q9P289); test: Inhibition of MST4 assessed as residual activity at 1 uM relative to control
[5] = target: Dual specificity mitogen-activated protein kinase kinase 1 (Homo sapiens) (UniProt Q02750); test: Inhibition of MKK1 assessed as residual activity at 10 uM relative to control
[6] = target: Insulin receptor-related protein (Homo sapiens) (UniProt P14616); test: Inhibition of IRR assessed as residual activity at 1 uM relative to control
[7] = target: Eukaryotic elongation factor 2 kinase (Homo sapiens) (UniProt O00418); test: Inhibition of EF2K assessed as residual activity at 1 uM relative to control; in short: as §1
Plasma = test: AUClast in Swiss albino mouse plasma at 10 mg/kg, po; type: ADME, organism-based; parameters: time 0 - last, dose 10 mg/kg, route oral; conditions: in vivo
In short: (§2)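 Male Swiss Albino mice were given a single dose, either intravenous at 1 mg/kg or oral at 10 mg/kg. AUClast was measured in plasma and in brain. Half-life, plasma clearance, volume of distribution and oral bioavailability were derived from the plasma data.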

[8] = target: Serine/threonine-protein kinase STK11 (Homo sapiens) (UniProt Q15831); test: Inhibition of LKB1 assessed as residual activity at 1 uM relative to control
[9] = target: Insulin receptor-related protein (Homo sapiens) (UniProt P14616); test: Inhibition of IRR assessed as residual activity at 10 uM relative to control
[10] = target: Mitogen-activated protein kinase kinase kinase 1 (Homo sapiens) (UniProt Q13233); test: Inhibition of MEKK1 assessed as residual activity at 10 uM relative to control
[11] = target: Tau-tubulin kinase 1 (Homo sapiens) (UniProt Q5TCY1); test: Inhibition of TTBK1 assessed as residual activity at 10 uM relative to control
In short: (§3)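 Radioactivity-based enzymatic kinase assays run across a 124-kinase profiling panel (Dundee), reporting the remaining kinase activity relative to a control.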

[12] = target: Calcium/calmodulin-dependent protein kinase kinase 2 (Homo sapiens) (UniProt Q96RR4); test: Inhibition of CAMKKb assessed as residual activity at 10 uM relative to control
[13] = target: Mitogen-activated protein kinase kinase kinase 1 (Homo sapiens) (UniProt Q13233); test: Inhibition of MEKK1 assessed as residual activity at 1 uM relative to control
[14] = target: Eukaryotic translation initiation factor 2-alpha kinase 3 (Homo sapiens) (UniProt Q9NZJ5); test: Inhibition of EIF2AK3 assessed as residual activity at 10 uM relative to control
Chain of Eukaryotic translation initiation factor 2-alpha kinase 3 (Homo sapiens) (Q9NZJ5 whole entry): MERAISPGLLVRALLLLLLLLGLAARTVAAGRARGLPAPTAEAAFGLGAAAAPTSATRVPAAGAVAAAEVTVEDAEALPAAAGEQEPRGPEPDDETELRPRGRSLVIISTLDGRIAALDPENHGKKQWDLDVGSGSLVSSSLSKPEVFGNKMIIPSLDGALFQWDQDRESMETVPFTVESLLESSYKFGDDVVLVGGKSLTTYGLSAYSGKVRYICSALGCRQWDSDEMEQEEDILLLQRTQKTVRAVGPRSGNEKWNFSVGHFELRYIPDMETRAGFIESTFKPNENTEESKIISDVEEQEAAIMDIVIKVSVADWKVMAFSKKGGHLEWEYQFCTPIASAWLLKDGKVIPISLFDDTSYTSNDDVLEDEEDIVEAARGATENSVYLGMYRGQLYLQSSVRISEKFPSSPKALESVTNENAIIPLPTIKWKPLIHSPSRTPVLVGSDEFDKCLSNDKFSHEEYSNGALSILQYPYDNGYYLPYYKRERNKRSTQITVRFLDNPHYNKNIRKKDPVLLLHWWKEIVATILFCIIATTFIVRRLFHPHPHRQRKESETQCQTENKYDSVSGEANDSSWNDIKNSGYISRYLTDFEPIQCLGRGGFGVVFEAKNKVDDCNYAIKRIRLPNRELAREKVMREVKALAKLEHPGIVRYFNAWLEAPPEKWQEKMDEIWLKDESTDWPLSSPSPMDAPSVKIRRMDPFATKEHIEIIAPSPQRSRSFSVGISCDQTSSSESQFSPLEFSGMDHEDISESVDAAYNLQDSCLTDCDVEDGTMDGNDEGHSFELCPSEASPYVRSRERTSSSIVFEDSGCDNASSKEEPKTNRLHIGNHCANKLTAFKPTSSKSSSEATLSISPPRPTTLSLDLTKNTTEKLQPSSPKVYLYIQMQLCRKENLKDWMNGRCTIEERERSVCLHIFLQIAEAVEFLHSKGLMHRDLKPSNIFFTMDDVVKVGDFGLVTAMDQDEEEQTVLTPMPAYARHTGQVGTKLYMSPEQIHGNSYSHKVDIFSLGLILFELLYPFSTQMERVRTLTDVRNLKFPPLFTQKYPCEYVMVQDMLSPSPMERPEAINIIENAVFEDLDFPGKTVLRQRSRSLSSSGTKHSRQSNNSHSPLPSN

[15] = target: Mitogen-activated protein kinase 15 (Homo sapiens) (UniProt Q8TD08); test: Inhibition of ERK8 assessed as residual activity at 1 uM relative to control; in short: as §1
[16] = target: Mitogen-activated protein kinase 13 (Homo sapiens) (UniProt O15264); test: Inhibition of p38delta MAPK assessed as residual activity at 10 uM relative to control; in short: as §3
Chain of Mitogen-activated protein kinase 13 (Homo sapiens) (O15264 whole entry): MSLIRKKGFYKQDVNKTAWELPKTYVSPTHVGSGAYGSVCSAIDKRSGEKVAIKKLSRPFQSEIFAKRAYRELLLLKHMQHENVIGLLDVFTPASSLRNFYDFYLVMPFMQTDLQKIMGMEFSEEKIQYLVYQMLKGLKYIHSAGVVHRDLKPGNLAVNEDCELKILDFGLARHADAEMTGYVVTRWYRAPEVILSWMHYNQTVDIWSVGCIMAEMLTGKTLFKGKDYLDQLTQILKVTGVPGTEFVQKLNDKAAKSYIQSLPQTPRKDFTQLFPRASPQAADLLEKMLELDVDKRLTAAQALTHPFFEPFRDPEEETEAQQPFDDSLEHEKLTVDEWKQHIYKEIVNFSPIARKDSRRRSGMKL

[17] = target: Ribosomal protein S6 kinase beta-1 (Homo sapiens) (UniProt P23443); test: Inhibition of S6K1 assessed as residual activity at 10 uM relative to control
[18] = target: T1, Leucine-rich repeat serine/threonine-protein kinase 2 (Homo sapiens, UniProt Q5S007); test: Inhibition of wild-type LRRK2 phosphorylation at Ser910 expressed in HEK293 cells at 0.1 to 0.3 uM after 90 mins by immunoblot analysis; type: cell-based
T1 sequence (Q5S007 whole entry): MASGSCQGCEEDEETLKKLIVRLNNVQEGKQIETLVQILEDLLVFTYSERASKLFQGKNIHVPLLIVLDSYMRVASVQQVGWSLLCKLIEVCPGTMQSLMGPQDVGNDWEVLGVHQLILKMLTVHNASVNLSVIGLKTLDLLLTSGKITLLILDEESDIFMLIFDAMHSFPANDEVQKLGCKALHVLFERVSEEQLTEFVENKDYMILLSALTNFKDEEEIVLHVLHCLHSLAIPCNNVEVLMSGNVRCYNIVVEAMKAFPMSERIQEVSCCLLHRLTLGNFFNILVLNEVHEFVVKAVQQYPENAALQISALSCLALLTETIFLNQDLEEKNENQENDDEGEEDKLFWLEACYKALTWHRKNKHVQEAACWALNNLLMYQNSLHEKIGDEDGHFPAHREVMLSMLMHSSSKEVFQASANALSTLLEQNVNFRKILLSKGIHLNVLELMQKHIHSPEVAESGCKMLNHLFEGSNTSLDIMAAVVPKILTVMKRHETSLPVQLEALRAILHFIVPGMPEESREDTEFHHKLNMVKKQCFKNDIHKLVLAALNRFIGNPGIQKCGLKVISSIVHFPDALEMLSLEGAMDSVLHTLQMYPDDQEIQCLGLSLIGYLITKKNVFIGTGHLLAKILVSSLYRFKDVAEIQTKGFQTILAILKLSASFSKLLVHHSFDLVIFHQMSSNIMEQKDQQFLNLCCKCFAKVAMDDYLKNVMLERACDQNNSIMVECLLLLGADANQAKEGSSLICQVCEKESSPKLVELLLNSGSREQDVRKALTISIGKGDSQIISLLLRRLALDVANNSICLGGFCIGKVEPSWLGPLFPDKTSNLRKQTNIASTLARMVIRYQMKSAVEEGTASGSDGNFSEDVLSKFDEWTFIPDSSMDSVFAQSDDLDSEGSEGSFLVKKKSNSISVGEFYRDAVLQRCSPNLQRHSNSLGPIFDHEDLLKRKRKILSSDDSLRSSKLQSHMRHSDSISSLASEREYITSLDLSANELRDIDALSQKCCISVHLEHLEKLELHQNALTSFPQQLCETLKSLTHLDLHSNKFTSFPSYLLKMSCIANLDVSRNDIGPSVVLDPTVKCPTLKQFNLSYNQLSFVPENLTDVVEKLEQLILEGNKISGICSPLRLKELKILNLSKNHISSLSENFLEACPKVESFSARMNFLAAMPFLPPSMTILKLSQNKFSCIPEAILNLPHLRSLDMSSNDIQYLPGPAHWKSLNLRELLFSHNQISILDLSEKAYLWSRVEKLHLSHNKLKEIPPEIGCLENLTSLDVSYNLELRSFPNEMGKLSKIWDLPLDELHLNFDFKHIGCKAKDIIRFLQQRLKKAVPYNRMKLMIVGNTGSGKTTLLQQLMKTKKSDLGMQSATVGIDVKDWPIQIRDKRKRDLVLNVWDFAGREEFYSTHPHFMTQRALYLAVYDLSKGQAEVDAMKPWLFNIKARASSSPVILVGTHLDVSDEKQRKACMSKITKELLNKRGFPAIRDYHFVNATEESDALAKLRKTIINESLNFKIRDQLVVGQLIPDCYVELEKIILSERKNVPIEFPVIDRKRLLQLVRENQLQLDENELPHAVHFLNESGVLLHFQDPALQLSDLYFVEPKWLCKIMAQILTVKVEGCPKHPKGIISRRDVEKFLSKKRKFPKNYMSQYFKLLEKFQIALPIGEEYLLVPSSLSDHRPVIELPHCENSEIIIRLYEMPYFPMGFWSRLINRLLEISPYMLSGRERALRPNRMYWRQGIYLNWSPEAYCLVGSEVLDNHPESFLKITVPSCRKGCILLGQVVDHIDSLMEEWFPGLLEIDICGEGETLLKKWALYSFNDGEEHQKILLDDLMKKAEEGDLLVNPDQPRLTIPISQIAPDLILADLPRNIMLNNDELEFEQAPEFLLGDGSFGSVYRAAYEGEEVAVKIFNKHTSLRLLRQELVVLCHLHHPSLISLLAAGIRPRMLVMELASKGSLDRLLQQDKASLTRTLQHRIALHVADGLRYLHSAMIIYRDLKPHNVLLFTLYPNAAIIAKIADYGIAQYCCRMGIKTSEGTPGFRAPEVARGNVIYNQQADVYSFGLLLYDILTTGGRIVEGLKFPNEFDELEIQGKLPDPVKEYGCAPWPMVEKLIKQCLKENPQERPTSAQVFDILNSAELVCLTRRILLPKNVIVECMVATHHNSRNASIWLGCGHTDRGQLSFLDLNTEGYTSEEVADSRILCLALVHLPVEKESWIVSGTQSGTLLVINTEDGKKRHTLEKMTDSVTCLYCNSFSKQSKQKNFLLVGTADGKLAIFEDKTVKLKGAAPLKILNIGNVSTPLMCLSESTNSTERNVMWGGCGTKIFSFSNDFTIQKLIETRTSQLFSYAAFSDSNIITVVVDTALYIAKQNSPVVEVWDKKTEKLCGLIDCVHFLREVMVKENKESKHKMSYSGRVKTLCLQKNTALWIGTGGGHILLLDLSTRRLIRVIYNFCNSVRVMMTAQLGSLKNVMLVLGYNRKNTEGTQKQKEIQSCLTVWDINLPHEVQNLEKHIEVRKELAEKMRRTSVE
In short: (§4)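 HEK293 cells stably expressing wild-type GFP-LRRK2 exposed to DMSO or increasing inhibitor concentrations for 90 min. Lysates immunoblotted for LRRK2 phosphorylated at Ser910 and Ser935 and for total LRRK2.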

[19] = target: Dual specificity tyrosine-phosphorylation-regulated kinase 2 (Homo sapiens) (UniProt Q92630); test: Inhibition of DYRK2 assessed as residual activity at 1 uM relative to control; in short: as §1
[20] = target: T1, Leucine-rich repeat serine/threonine-protein kinase 2; test: Inhibition of wild-type LRRK2 phosphorylation at Ser935 expressed in HEK293 cells at 0.1 to 0.3 uM after 90 mins by immunoblot analysis; type: cell-based; in short: as §4
[21] = target: Tyrosine-protein kinase ZAP-70 (Homo sapiens) (UniProt P43403); test: Inhibition of ZAP70 assessed as residual activity at 1 uM relative to control; in short: as §3
[22] = target: T1, Leucine-rich repeat serine/threonine-protein kinase 2; test: Inhibition of wild-type LRRK2 phosphorylation at Ser935 expressed in HEK293 cells after 90 mins by immunoblot analysis; type: cell-based; in short: as §4
[23] = target: Protein-tyrosine kinase 6 (Homo sapiens) (UniProt Q13882); test: Inhibition of BRK assessed as residual activity at 1 uM relative to control
[24] = target: Ephrin type-B receptor 1 (Homo sapiens) (UniProt P54762); test: Inhibition of EPH-B1 assessed as residual activity at 1 uM relative to control; in short: as §1
[25] = target: Tyrosine-protein kinase CSK (Homo sapiens) (UniProt P41240); test: Inhibition of CSK assessed as residual activity at 1 uM relative to control; in short: as §1
[26] = target: Serine/threonine-protein kinase N2 (Homo sapiens) (UniProt Q16513); test: Inhibition of PRK2 assessed as residual activity at 10 uM relative to control
[27] = target: Protein kinase C alpha type (Homo sapiens) (UniProt P17252); test: Inhibition of PKCalpha assessed as residual activity at 1 uM relative to control
[28] = Inhibition of PKA assessed as residual activity at 1 uM relative to control
[29] = target: Glycogen synthase kinase-3 beta (Homo sapiens) (UniProt P49841); test: Inhibition of GSK3b assessed as residual activity at 10 uM relative to control
Brain = test: AUClast in Swiss albino mouse brain at 1 mg/kg, iv; type: ADME, organism-based; parameters: time 0 - last, dose 1 mg/kg, route intravenous; conditions: in vivo; in short: as §2
[30] = tested on: Leucine-rich repeat serine/threonine-protein kinase 2 (Homo sapiens), Q5S007 [A2016T]; test: Inhibition of LRRK2 A2016T mutant phosphorylation at Ser935 expressed in HEK293 cells at 1 to 3 uM after 90 mins by immunoblot analysis; type: cell-based
[31] = target: T1, Leucine-rich repeat serine/threonine-protein kinase 2; test: Inhibition of wild type LRRK2 phosphorylation at Ser910 in human lymphoblastoid cells at 0.03 to 3 uM after 90 mins by Western blot analysis; type: cell-based
[32] = target: MAP kinase-activated protein kinase 5 (Homo sapiens) (UniProt Q8IW41); test: Inhibition of PRAK assessed as residual activity at 1 uM relative to control
[33] = target: Mitogen-activated protein kinase 14 (Homo sapiens) (UniProt Q16539); test: Inhibition of p38alpha MAPK assessed as residual activity at 10 uM relative to control; in short: as §3
[34] = target: Protein kinase C alpha type (Homo sapiens) (UniProt P17252); test: Inhibition of PKCalpha assessed as residual activity at 10 uM relative to control
[35] = target: Eukaryotic translation initiation factor 2-alpha kinase 3 (Homo sapiens) (UniProt Q9NZJ5); test: Inhibition of EIF2AK3 assessed as residual activity at 1 uM relative to control; in short: as §1

Chain of Tyrosine-protein kinase CSK (Homo sapiens) (P41240 2-450 limits assumed): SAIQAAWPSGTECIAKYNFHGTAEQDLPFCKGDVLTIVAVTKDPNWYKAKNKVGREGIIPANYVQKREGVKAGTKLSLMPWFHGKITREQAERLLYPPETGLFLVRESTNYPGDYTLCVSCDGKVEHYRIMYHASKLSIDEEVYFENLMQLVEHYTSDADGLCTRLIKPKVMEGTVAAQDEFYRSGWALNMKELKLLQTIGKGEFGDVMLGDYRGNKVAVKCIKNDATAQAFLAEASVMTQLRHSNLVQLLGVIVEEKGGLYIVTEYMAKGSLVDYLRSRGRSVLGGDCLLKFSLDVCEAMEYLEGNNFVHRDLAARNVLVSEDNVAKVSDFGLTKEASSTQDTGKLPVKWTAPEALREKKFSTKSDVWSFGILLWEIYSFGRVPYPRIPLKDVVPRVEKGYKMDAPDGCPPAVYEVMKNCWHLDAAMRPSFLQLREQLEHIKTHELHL

COc1cc(N2CCC(N3CCN(C)CC3)CC2)ccc1Nc1ncc(Cl)c(Nc2ccccc2S(=O)(=O)C(C)C)n1 [TAE-684]
Activity [1]: 33%
Activity [2]: 98%
Activity [3]: 101%
Activity [4]: 92%
Activity [5]: 30%
Activity [6]: 98%
Activity [7]: 96%
AUClast (Plasma): 6374 ng·h/mL
Activity [8]: 94%
Activity [9]: 66%
Activity [10]: 104%
Activity [11]: 101%
Activity [12]: 5%
Activity [13]: 109%
Activity [14]: 95%
Activity [15]: 47%
Activity [16]: 87%
Activity [17]: 68%
inhibition [18]: Active
Activity [19]: 105%
inhibition [20]: Active
Activity [21]: 113%
inhibition [22]: Dose-dependent effect
Activity [23]: 5%
Activity [24]: 50%
Activity [25]: 77%
Activity [26]: 18%
Activity [27]: 109%
Activity [28]: 90%
Activity [29]: 92%
AUClast (Brain): 1318 ng·h/mL
inhibition [30]: Active
inhibition [31]: Active
Activity [32]: 101%
Activity [33]: 79%
Activity [34]: 122%
Activity [35]: 101%
